S1P3 ag: human S1P3 receptor agonists, primary screen, cell-based, primary and confirmation, NFAT-BLA reporter; Sphingosine 1-phosphate receptor 3 (Homo sapiens), Q99500; S1P3 NFAT-BLA reporter cells, agonism, FRET ratio; relative to 1 µM S1P, basal subtracted; 0.1% of 60,000 active; AID 373, 2006; activation, % at 4.5 µM;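 active = activation above the screen-wide mean plus 3 SD, cut at about 4.5% in these data, passing the limit was not always enough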
Target sequence (Q99500 whole entry, looked up): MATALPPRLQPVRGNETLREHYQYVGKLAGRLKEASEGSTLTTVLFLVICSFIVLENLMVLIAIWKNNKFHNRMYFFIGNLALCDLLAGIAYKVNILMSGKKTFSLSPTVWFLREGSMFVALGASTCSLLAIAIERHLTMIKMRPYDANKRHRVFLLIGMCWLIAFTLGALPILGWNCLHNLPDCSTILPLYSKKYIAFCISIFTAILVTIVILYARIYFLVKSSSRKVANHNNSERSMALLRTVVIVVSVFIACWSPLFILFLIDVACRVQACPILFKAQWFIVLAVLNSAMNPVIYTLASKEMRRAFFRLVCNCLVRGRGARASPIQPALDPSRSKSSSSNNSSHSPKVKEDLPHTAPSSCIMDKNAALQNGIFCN
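Assay system: stable CHO line with human S1P3, Gα16, NFAT-BLA reporter; Detection: FRET β-lactamase substrate fluorescence, excitation 405 nm, 460/535 nm emission ratio, background-subtracted; Read-out: percent activation versus median 1 µM S1P response, basal-subtracted, per plate; Incubation: cells plated overnight, compound 4 h 37 °C, substrate 2 h RT.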
Htt clearance: clearance of mutant huntingtin inclusions, primary screen, imaging, HeLa Exon1htt(103Q)mCFP, confocal imaging. aggregate imaging; zero = plate's median compound well. inhibition, % at 1.5 µM. 0.42% of 47,000 active;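 active = inhibition of aggregate fluorescence above about 70%, also judged a hit by eye on the cell image, limit read from the data, passing the limit was not always enough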;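 note: cells exposed to compound for three days before fixation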
MMP13 inh: human MMP13 inhibitors, primary screen, biochemical, FRET peptide cleavage | Collagenase 3 (Homo sapiens), P45452 | MMP-13 fTHP FRET cleavage, Mca fluorescence | inhibition, % at 4 µM | 0.07% of 65,000 active | AID 570, 2006;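 active = inhibition above the mean of compound-free control plate wells plus 3 SD, cut at about 14% in these data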
S1P1 ag-PAM: S1P1 agonists and agonism potentiators, primary screen, cell-based, primary and confirmation screens, CRE-bla reporter. Sphingosine 1-phosphate receptor 1 (Homo sapiens), P21453. S1P1 CRE-bla cells, forskolin, beta-lactamase FRET, potentiator mode; S1P1 agonist co-added at EC20, 2 nM; 100% = saturating reference agonist, 0% = basal. activation, % at 9.5 µM. 0.57% of 56,000 active. AID 449, 2006;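 active = activation above a cutoff set at the mean activation of all tested compounds plus 3 SD, cut at about 54% in these data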;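 note: forskolin at 4 µM as EC80 and the EC20 agonist is SEW2871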
Numbers stand for hits; - = inactive; . = no result given. Compounds with a hit are over-represented: about 0.78% of the library has one in this group of screens.

SMILES	S1P3 ag	Htt clearance	MMP13 inh	S1P1 ag-PAM
CN1C(=O)C(=Cc2ccccc2Oc2ccc(Cl)cc2)C(=O)N(C)C1=O	.	82.2	.	.
COc1ccc(N2C(=O)NC(=O)C(CCc3ccncc3)(CCc3ccncc3)C2=O)cc1	.	-	.	.
O=C1NC(=O)C(CCc2ccncc2)(c2ccccc2)C(=O)N1	-	-	37.0	-
Nc1c(C(=O)NCc2ccco2)c2nc3ccccc3nc2n1CCN1CCCCC1	11.4	.	-	-
Oc1ccc(C2NCc3ccccc3-n3cccc32)cc1Cl (stereo not given)	-	-	-	94.4
Nc1c(C(=O)NC2CCCC2)c2nc3ccccc3nc2n1CC1CCCO1 (stereo not given)	8.2	.	-	-
CC(C)OCCCNC(=O)c1c(N)n(Cc2cccs2)c2nc3ccccc3nc12	12.1	.	-	-
CCn1nc(-c2ccccc2)nc2c(=O)n(C)c(=O)nc1-2	-	.	-	73.3
O=C(C1CCN(S(=O)(=O)c2ccccc2)CC1)N1CCC2(CC1)OCCO2	.	-	.	.
CC12CN3C(O)C(C)(C1)CC(C)(C2)C3O (stereo not given)	-	.	-	-
Cc1nnc(SCc2nc3ccccc3c(=O)n2-c2ccccc2Cl)n1N	-	71.6	-	-
Cc1cc(OCC(=O)Nc2c(C)n(C)n(-c3ccccc3)c2=O)c2c3c(c(=O)oc2c1)CCC3	-	.	-	-
CC12CN3CCN(CC(C3)C1O)C2 (stereo not given)	-	-	-	-
CCCCNC(=O)c1c(N)n(CCCOC)c2nc3ccccc3nc12	.	.	-	.
Nc1c(C(=O)OCC2CCCO2)c2nc3ccccc3nc2n1Cc1cccs1 (stereo not given)	-	-	-	-
Nc1ccc(C2(c3ccc(N)cc3)CN3CCC2CC3)cc1	-	-	-	-
